The text below walks through data of ChEMBL document CHEMBL1138555, “N-acylated and N,N'-diacylated imidazolidine-2-thione derivatives and N,N'-diacylated tetrahydropyrimidine-2(1H)-thione analogues: synthesis and antiproliferative activity” (Eur J Med Chem, 2009).

Format in all cases: functional
Assay [1] concerns T47D. As to the kind of experiment: Growth inhibition of human T47D cells after 48 hrs by sulforhodamine B assay. The gist of the method: (§1)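 NCI in vitro panel screen. Compounds tested at five 10-fold dilutions, 10^-4 to 10^-8 M. Cells in 96-well plates were exposed for the last 48 h of a 72 h incubation. Viability/growth was read by sulforhodamine B protein assay. GI50 is the concentration giving 50% growth inhibition. Values beyond the tested range are reported as greater or less than the maximum or minimum concentration.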

Assay [2] relates to M14. As to the kind of experiment: Growth inhibition of human M14 cells after 48 hrs by sulforhodamine B assay. As to conditions: M14, 48 h. The gist of the method:
(§2)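 NCI screen panel. Five 10-fold concentrations from 10^-4 to 10^-8 M. Exposure for the last 48 h of a 72 h incubation. Growth estimated by sulforhodamine B protein assay. GI50 is the concentration giving 50% growth inhibition. Where that level was not reached or was exceeded, the value is given as above or below the highest or lowest concentration tested.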
Background: In SRB staining, fixed cells bind dye roughly in proportion to their protein.

Assay [3] in a line: Growth inhibition of human […] cells after 48 hrs by sulforhodamine B assay. In a few lines:
as §2

The test system of assay [4] is K562. As to the kind of experiment: Growth inhibition of human K562 cells after 48 hrs by sulforhodamine B assay. The following applies: K562, 48 h. In a few lines:
as §2

The subject of assay [5] is SF-539. As to the kind of experiment: Growth inhibition of human SF539 cells after 48 hrs by sulforhodamine B assay. The following applies: SF-539, 48 h. In a few lines: as §2
Assay [6] has as its system HL-60(TB). As to the kind of experiment: Growth inhibition of human HL-60(TB) cells after 48 hrs by sulforhodamine B assay. The following applies: HL-60, 48 h. In a few lines:
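NCI 60-cell-line screen protocol: cells exposed to compound at five 10-fold dilutions from 10^-4 to 10^-8 M for the last 48 h of a 72 h incubation. Sulforhodamine B protein assay estimated viability/growth. GI50 (50% growth inhibition) derived; where not reached or exceeded, reported as greater or less than the highest or lowest concentration tested.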

Assay [7] deals with CAKI-1. Kind of assay: Growth inhibition of human Caki1 cells after 48 hrs by sulforhodamine B assay. As to conditions: CAKI-1, 48 h. The gist of the method:
as §2

The subject of assay [8] is OVCAR-8. Kind of assay: Growth inhibition of human OVCAR8 cells after 48 hrs by sulforhodamine B assay. The following applies: OVCAR-8, 48 h. The gist of the method:
as §2

Assay [9] deals with OVCAR-3. Kind of assay: Growth inhibition of human OVCAR-3 cells after 48 hrs by sulforhodamine B assay. As to conditions: OVCAR-3, 48 h. The gist of the method: as §2
Assay [10] deals with NCI-H460. Kind of assay: Growth inhibition of human NCI-H460 cells after 48 hrs by sulforhodamine B assay. The following applies: NCI-H460, 48 h. The gist of the method:
as §2

Assay [11] relates to NCI-H522. Kind of assay: Growth inhibition of human NCI-H522 cells after 48 hrs by sulforhodamine B assay. As to conditions: NCI-H522, 48 h. In a few lines:
as §2

In assay [12] the test system is EKVX. Kind of assay: Growth inhibition of human EKVX cells after 48 hrs by sulforhodamine B assay. The gist of the method:
as §2

The test system of assay [13] is NCI/ADR-RES. As to the kind of experiment: Growth inhibition of human NCI/ADR-RES cells after 48 hrs by sulforhodamine B assay. The gist of the method: as §2
Assay [14] concerns NCI-H23. Kind of assay: Growth inhibition of human NCI-H23 cells after 48 hrs by sulforhodamine B assay. The following applies: NCI-H23, 48 h. The gist of the method: as §2
In assay [15] the test system is SW-620. Kind of assay: Growth inhibition of human SW620 cells after 48 hrs by sulforhodamine B assay. As to conditions: SW-620, 48 h. In a few lines: as §1
In assay [16] the test system is TK-10. As to the kind of experiment: Growth inhibition of human TK10 cells after 48 hrs by sulforhodamine B assay. The following applies: TK-10, 48 h. In a few lines:
as §1

Assay [17] deals with SK-MEL-2. Kind of assay: Growth inhibition of human SK-MEL-2 cells after 48 hrs by sulforhodamine B assay. The following applies: SK-MEL-2, 48 h. The gist of the method:
as §2

The subject of assay [18] is KM12. Kind of assay: Growth inhibition of human KM12 cells after 48 hrs by sulforhodamine B assay. As to conditions: KM12, 48 h. In a few lines:
as §2

The subject of assay [19] is SK-MEL-5. Kind of assay: Growth inhibition of human SK-MEL-5 cells after 48 hrs by sulforhodamine B assay. As to conditions: SK-MEL-5, 48 h. In a few lines: as §2
Assay [20] concerns SR. Kind of assay: Growth inhibition of human SR cells after 48 hrs by sulforhodamine B assay. In a few lines:
as §1

Turning to `COc1cc(C(=O)N2CCN(C=O)C2=S)cc(OC)c1OC`, the GI50 in assay [1] amounted to 20.7 µM; in assay [2] it was 20.6 µM; in [3] it was 7300 nM; in assay [4] it was 30.8 µM; in assay [5] it was 21.3 µM; in assay [6], 23.4 µM. The GI50 in assay [7] was determined as 13.6 µM; in [8], 24 µM; in assay [9], 16.9 µM; in assay [10], 34 µM; in assay [11], 5.8 µM; in assay [12] it was 31.8 µM. Moreover, the GI50 in [13] was found to be 36.1 µM; in assay [14], 25.9 µM; in [15], 26.8 µM; in [16], 17.1 µM; in assay [17], 19.9 µM; in assay [18], 14.4 µM.
With `O=C(c1ccc(Cl)c(Cl)c1)N1CCN(C(=O)c2ccc(Cl)c(Cl)c2)C1=S`, the GI50 in assay [1] was 17.5 µM; in assay [2], 19.6 µM; in assay [3], 1800 nM; in assay [4] it was 16.5 µM; in assay [5], 15.1 µM; in [6], 12.7 µM. Also, the GI50 is 14 µM in assay [7]; 19 µM in assay [8]; 17.1 µM in assay [9]; 22 µM in [10]; 6.1 µM in assay [11]; 20.8 µM in [12]. The GI50 was 34.4 µM in assay [13]; 22 µM in assay [14]; 21.3 µM in assay [15]; 18.5 µM in [16]; 18.4 µM in assay [17]; 16.1 µM in [18].
In the case of `COc1cc(C(=O)N2CCN(C(=O)c3cc(OC)c(OC)c(OC)c3)C2=S)cc(OC)c1OC`, the GI50 in [1] was 13.1 µM; in [2], 16.8 µM; in assay [3], 3700 nM; in assay [4] it was 24.9 µM; in assay [5] it was 14.5 µM; in assay [6], 16 µM. The GI50 in [7] is 12.3 µM; in assay [8] it was 21.9 µM; in assay [9], 15.2 µM; in assay [10], 27.2 µM; in assay [11], 3.7 µM; in assay [13], 26.8 µM. Moreover, the GI50 in [14] amounted to 18.7 µM; in assay [15], 20.3 µM; in assay [16], 17 µM; in assay [17], 16.3 µM; in assay [18] it was 14.2 µM.
As for `O=CN1CCN(C(=O)c2ccco2)C1=S`, the GI50 in [1] came out at 4 µM; in [2], 10.7 µM; in assay [3], 1800 nM; in [4], 2.6 µM; in assay [5], 2.5 µM; in [6] it was 2.8 µM. Moreover, the GI50 in assay [7] was found to be 5.1 µM; in assay [19], 12.7 µM; in assay [8] it was 16.8 µM; in [9], 4.2 µM; in assay [10], 7.3 µM; in assay [11], 4 µM. Also, the GI50 is 13.7 µM in [12]; 24.5 µM in assay [13]; 16.7 µM in assay [14]; 5.5 µM in assay [15]; 2100 nM in assay [20]; 14.3 µM in assay [16]. The GI50 in assay [17] came out at 16.5 µM; in [18], 5.3 µM.
Turning to `O=C(c1ccc(Cl)cc1Cl)N1CCN(C(=O)c2ccc(Cl)cc2Cl)C1=S`, the GI50 in assay [1] came to 19.5 µM; in assay [2], 16.3 µM; in [3], 12900 nM; in assay [4], 31.4 µM; in assay [5], 27.2 µM; in assay [6], 16.6 µM. Further, the GI50 in assay [7] came out at 22.1 µM; in assay [8], 22.1 µM; in assay [9], 19.7 µM; in [10], 35.4 µM; in assay [11], 18.2 µM; in assay [12], 20.5 µM. In addition, the 50% growth inhibitory concentration (GI50) in assay [13] came out at 24.8 µM; in assay [14], 19.8 µM; in assay [15], 28.2 µM; in assay [16], 36.3 µM; in [17], 18.4 µM; in [18] it was 15.3 µM.
Consider `O=C(c1ccco1)N1CCN(C(=O)c2ccco2)C1=S`, for which the GI50 came out at 4.9 µM in [1]; 7.7 µM in assay [2]; 2000 nM in assay [3]; 1 µM in [4]; 3 µM in assay [5]; 4 µM in [6]. Moreover, the GI50 in [7] was determined as 5.1 µM; in [19], 10.1 µM; in assay [8], 8.8 µM; in assay [9] it was 2.7 µM; in assay [10], 3.3 µM; in [11] it was 3.1 µM. Moreover, the GI50 came to 13.4 µM in assay [12]; 15.6 µM in [13]; 19.5 µM in assay [14]; 5.5 µM in assay [15]; 1800 nM in assay [20]; 6.3 µM in assay [16]. The GI50 came out at 14.2 µM in assay [17] and 4 µM in [18].
As for `O=C(c1cccs1)N1CCN(C(=O)c2cccs2)C1=S`, the GI50 in assay [1] worked out at 4.6 µM; in assay [2] it was 3.6 µM; in assay [3], 1200 nM; in assay [4] it was 3.5 µM; in [5], 1.8 µM; in [6], 2.2 µM. Besides, the GI50 in assay [7] is 3.4 µM; in assay [19], 4.6 µM; in assay [8], 5.3 µM; in assay [9], 3.5 µM; in [10], 18.7 µM; in assay [11], 3.8 µM. In addition, the GI50 came to 15.9 µM in assay [12]; 19.1 µM in assay [13]; 10.6 µM in [14]; 4.8 µM in [15]; 3400 nM in assay [20]; 5.4 µM in [16]. The results for the GI50 in [17] and in assay [18] were 12.6 µM and 3.4 µM, respectively.
Turning to `O=C(c1cc(Cl)cc(Cl)c1)N1CCN(C(=O)c2cc(Cl)cc(Cl)c2)C1=S`, the GI50 in assay [1] turned out to be 6.5 µM; in assay [2], 11.9 µM; in assay [3] it was 1500 nM; in [4] it was 4.8 µM; in assay [5], 12.8 µM; in assay [6] it was 3.3 µM. Moreover, the GI50 in assay [7] is 9.7 µM; in [19], 16.1 µM; in assay [8], 15.3 µM; in assay [9] it was 10.2 µM; in assay [10], 20.8 µM; in assay [11], 3.7 µM. In addition, the GI50 in assay [12] was 17.6 µM; in assay [13] it was 31.7 µM; in [14], 14.8 µM; in assay [15], 11.1 µM; in [20], 3300 nM; in assay [16], 10.7 µM. In addition, the 50% growth inhibitory concentration (GI50) in [17] is 16.1 µM; in assay [18] it was 10.1 µM.

What is called GI50 is the concentration at which growth is held to half of that of the control. A higher GI50 goes with less potent growth inhibition.
